By IC50 is commonly meant the concentration that gives 50% inhibition. A high value points to a need for much substance.

A value given as a limit tells only on which side of the number the result lay.

The source of these data is ChEMBL document CHEMBL1135620, “Cyclosporins: structure-activity relationships for the inhibition of the human FPR1 formylpeptide receptor” (J Med Chem, 2002).

One test has as its target T1, fMet-Leu-Phe receptor (Homo sapiens, UniProt P21462).
T1 sequence (P21462 whole entry): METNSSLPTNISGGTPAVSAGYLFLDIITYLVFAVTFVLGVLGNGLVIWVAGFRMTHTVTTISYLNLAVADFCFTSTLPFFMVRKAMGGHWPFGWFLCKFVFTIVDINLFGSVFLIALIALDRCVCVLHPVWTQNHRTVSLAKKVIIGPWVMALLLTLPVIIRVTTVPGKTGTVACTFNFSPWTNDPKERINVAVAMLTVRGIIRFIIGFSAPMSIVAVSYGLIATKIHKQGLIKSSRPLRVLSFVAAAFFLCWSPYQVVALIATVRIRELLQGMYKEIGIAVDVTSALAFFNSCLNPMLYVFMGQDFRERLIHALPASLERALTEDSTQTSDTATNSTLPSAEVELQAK
In words: Inhibitory activity against human formylpeptide receptor (FPR) of human leukemia HL-60 cells. The class given is cell-based.
Details: not given
In a few lines:
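HL-60 cells differentiated 48 h with 0.2 mM dibutyryl cAMP, washed, then treated with 5 μM cytochalasin B (5–10 min, 37 °C). Stimulated 10 min with 30 nM f-MLF. N-acetyl-β-D-glucosaminidase release read at 410 nm on p-nitrophenyl substrate after spontaneous-release subtraction. Duplicate wells; IC20/IC50 as mean ± SD of independent experiments.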
Take `CC/C=C/C[C@@H](C)[C@@H](O)[C@H]1C(=O)N[C@@H](CCC)C(=O)N(C)CC(=O)N(C)[C@@H](CC(C)C)C(=O)N[C@@H](C(C)C)C(=O)N(C)[C@@H](CC(C)C)C(=O)N[C@@H](C)C(=O)N[C@H](C)C(=O)N(C)[C@@H](CC(C)C)C(=O)N(C)[C@@H](CC(C)C)C(=O)N(C)[C@@H](C(C)C)C(=O)N1C`: the IC50 was above 10 µM.

Take `CCC[C@@H]1NC(=O)[C@H](CC(C)C)N(C)C(=O)[C@H](C(C)C)N(C)C(=O)[C@H](CC(C)C)N(C)C(=O)[C@H](CC(C)C)N(C)C(=O)[C@@H](C)NC(=O)[C@H](C)NC(=O)[C@H](CC(C)C)N(C)C(=O)[C@H](C(C)C)NC(=O)[C@H](CC(C)C)N(C)C(=O)CN(C)C1=O`: the IC50 was above 10 µM. Take `CC/C=C/C[C@@H](C)[C@@H](O)[C@H]1C(=O)N[C@@H](C(C)C)C(=O)N(C)CC(=O)N(C)[C@@H](CC(C)C)C(=O)N[C@@H](C(C)C)C(=O)N(C)[C@@H](CC(C)C)C(=O)N[C@@H](C)C(=O)N[C@H](C)C(=O)N(C)[C@@H](CC(C)C)C(=O)N(C)[C@@H](CC(C)C)C(=O)N(C)[C@@H](C(C)C)C(=O)N1C`: the IC50 was above 10 µM. `CC/C=C/C[C@@H](C)[C@@H](O)[C@H]1C(=O)N[C@@H](CC)C(=O)N(C)CC(=O)N(C)[C@@H](CC(C)C)C(=O)N[C@@H](C(C)C)C(=O)N(C)[C@@H](CC(C)C)C(=O)N[C@@H](C)C(=O)N[C@H](CCCCN)C(=O)N(C)[C@@H](CC(C)C)C(=O)N(C)[C@@H](CC(C)C)C(=O)N(C)[C@@H](C(C)C)C(=O)N1C` had an IC50 of 6.3 µM. On the same count and under the same terms, the result for `CC/C=C/C[C@@H](C)[C@@H](O)[C@H]1C(=O)N[C@@H](CC)C(=O)N(C)CC(=O)N(C)[C@@H]([C@@H](C)CC)C(=O)N[C@@H](C(C)C)C(=O)N(C)[C@@H](CC(C)C)C(=O)N[C@@H](C)C(=O)N[C@H](C)C(=O)N(C)[C@@H](CC(C)C)C(=O)N(C)[C@@H](CC(C)C)C(=O)N(C)[C@@H](C(C)C)C(=O)N1C` reads 7 µM; that for `C/C=C/C[C@@H](C)[C@@H](O)[C@H]1C(=O)N[C@@H]([C@@H](C)O)C(=O)N(C)CC(=O)N(C)[C@@H](CC(C)C)C(=O)N[C@@H](C(C)C)C(=O)N(C)[C@@H](CC(C)C)C(=O)N[C@@H](C)C(=O)N[C@H](C)C(=O)N(C)[C@@H](CC(C)C)C(=O)N[C@@H](CC(C)C)C(=O)N(C)[C@@H](C(C)C)C(=O)N1C`, above 3 µM.

In the case of `CC[C@@H]1NC(=O)[C@H](CC2CCCCC2)N(C)C(=O)[C@H](C(C)C)N(C)C(=O)[C@H](CC(C)C)N(C)C(=O)[C@H](CC(C)C)N(C)C(=O)[C@@H](C)NC(=O)[C@H](C)NC(=O)[C@H](CC(C)C)N(C)C(=O)[C@H](C(C)C)NC(=O)[C@H](CC(C)C)N(C)C(=O)CN(C)C1=O`, the IC50 is 6.33 µM. Compound `C/C=C/C[C@@H](C)[C@@H](O)[C@H]1C(=O)N[C@@H]([C@@H](C)O)C(=O)N(C)CC(=O)N(C)[C@@H](CC(C)C)C(=O)N[C@@H](C(C)C)C(=O)N(C)[C@@H](CC(C)C)C(=O)N[C@@H](C)C(=O)N[C@H](C)C(=O)N(C)[C@@H](CC(C)C)C(=O)N(C)[C@@H](CC(C)C)C(=O)N[C@@H](C(C)C)C(=O)N1C` showed an IC50 above 10 µM. In turn, `C/C=C/C[C@@H](C)[C@@H](O)[C@H]1C(=O)N[C@@H]([C@@H](C)O)C(=O)N(C)CC(=O)N(C)[C@@H](CC(C)C)C(=O)N[C@@H]([C@@H](C)CC)C(=O)N(C)[C@@H](CC(C)C)C(=O)N[C@@H](C)C(=O)N[C@](O)(C(C)C)C(=O)N(C)[C@@H](CC(C)C)C(=O)N[C@@H](CC(C)C)C(=O)N(C)[C@@H](C(C)C)C(=O)N1C` had an IC50 of 0.75 µM. Same read-out and setting: for `C/C=C/C[C@@H](C)[C@@H](O)[C@H]1C(=O)N[C@@H]([C@@H](C)O)C(=O)NCC(=O)N(C)[C@@H](CC(C)C)C(=O)N[C@@H](CC(C)C)C(=O)N(C)[C@@H](CC(C)C)C(=O)N[C@@H](C)C(=O)N[C@](O)(C(C)C)C(=O)N(C)[C@@H](CC(C)C)C(=O)N[C@@H](CC(C)C)C(=O)N(C)[C@@H](C(C)C)C(=O)N1C` the value was 0.3 µM; for `C/C=C/C[C@@H](C)[C@@H](O)[C@H]1C(=O)N[C@@H](CCC)C(=O)N(C)CC(=O)N(C)[C@@H](CC(C)C)C(=O)N[C@@H](CC(C)C)C(=O)N(C)[C@@H](CC(C)C)C(=O)N[C@@H](C)C(=O)N[C@H](C)C(=O)N(C)[C@@H](CC(C)C)C(=O)N(C)[C@@H](CC(C)C)C(=O)N(C)[C@@H](C(C)C)C(=O)N1C`, above 10 µM; for `C/C=C/C[C@@H](C)[C@@H](O)[C@H]1C(=O)N[C@@H](C)C(=O)N(C)CC(=O)N(C)[C@@H](CC(C)C)C(=O)N[C@@H](C(C)C)C(=O)N(C)[C@@H](CC(C)C)C(=O)N[C@@H](C)C(=O)N[C@H](C)C(=O)N(C)[C@@H](CC(C)C)C(=O)N[C@@H](CC(C)C)C(=O)N(C)[C@@H](C(C)C)C(=O)N1C`, 2.2 µM. `CC/C=C/C[C@@H](C)[C@@H](O)[C@H]1C(=O)N[C@@H](CC)C(=O)N(C)CC(=O)N(C)[C@@H](CC(C)(C)O)C(=O)N[C@@H](C(C)C)C(=O)N(C)[C@@H](CC(C)C)C(=O)N[C@@H](C)C(=O)N[C@H](C)C(=O)N(C)[C@@H](CC(C)C)C(=O)N(C)[C@@H](CC(C)C)C(=O)N(C)[C@@H](C(C)C)C(=O)N1C` returned an IC50 above 10 µM. Turning to `C/C=C/C[C@@H](C)[C@@H](O)[C@H]1C(=O)N[C@@H]([C@@H](C)O)C(=O)N(C)CC(=O)N(C)[C@@H](CC(C)C)C(=O)N[C@@H](CC(C)C)C(=O)N(C)[C@@H](CC(C)C)C(=O)N[C@@H](C)C(=O)N[C@H](C)C(=O)N(C)[C@@H](CC(C)C)C(=O)N[C@@H](C)C(=O)N(C)[C@@H](C(C)C)C(=O)N1C`, the IC50 was 3.25 µM. This counts as single-digit micromolar. `C/C=C/C[C@@H](C)[C@@H](O)[C@H]1C(=O)N[C@@H](CC)C(=O)N(C)CC(=O)N(C)[C@@H](CC(C)C)C(=O)N[C@@H](C(C)C)C(=O)N(C)[C@@H](CC(C)C)C(=O)N[C@@H](C)C(=O)N[C@H](C)C(=O)N(C)[C@@H](CC(C)C)C(=O)N(C)[C@@H](CC(C)C)C(=O)N[C@@H](C(C)C)C(=O)N1C`: the IC50 was above 10 µM.

`C/C=C/C[C@@H](C)[C@@H](O)[C@H]1C(=O)N[C@@H](CC)C(=O)N(C)CC(=O)N(C)[C@@H](CC(C)C)C(=O)N[C@@H](C(C)C)C(=O)N[C@@H](CC(C)C)C(=O)N[C@@H](C)C(=O)N[C@H](C)C(=O)N(C)[C@@H](CC(C)C)C(=O)N[C@@H](CC(C)C)C(=O)N(C)[C@@H](C(C)C)C(=O)N1C` displayed an IC50 of 1.8 µM. Compound `CCCCCC[C@H]1C(=O)N[C@@H](CC)C(=O)N(C)CC(=O)N(C)[C@@H](CC(C)C)C(=O)N[C@@H](C(C)C)C(=O)N(C)[C@@H](CC(C)C)C(=O)N[C@@H](C)C(=O)N[C@H](C)C(=O)N(C)[C@@H](CC(C)C)C(=O)N(C)[C@@H](CC(C)C)C(=O)N(C)[C@@H](C(C)C)C(=O)N1C` had a 50% inhibitory concentration (IC50) above 10 µM. Still for that read-out and setting: the result for `C/C=C/C[C@@H](C)C[C@H]1C(=O)N[C@@H](CC)C(=O)N(C)CC(=O)N(C)[C@@H](CC(C)C)C(=O)N[C@@H](C(C)C)C(=O)N(C)[C@@H](CC(C)C)C(=O)N[C@@H](C)C(=O)N[C@H](C)C(=O)N(C)[C@@H](CC(C)C)C(=O)N(C)[C@@H](CC(C)C)C(=O)N(C)[C@@H](C(C)C)C(=O)N1C` reads above 10 µM; that for `C/C=C/C[C@@H](C)[C@@H](O)[C@H]1C(=O)N[C@@H]([C@@H](C)O)C(=O)N(C)CC(=O)N(C)[C@@H](CC(C)C)C(=O)N[C@@H](C(C)C)C(=O)N(C)[C@@H](CC(C)C)C(=O)N[C@@H](C)C(=O)N[C@](O)(C(C)C)C(=O)N(C)[C@@H](CC(C)C)C(=O)N[C@@H](CC(C)C)C(=O)N(C)[C@@H](C(C)C)C(=O)N1C`, 2.5 µM; that for `C/C=C/C[C@@H](C)[C@@H](O)[C@H]1C(=O)N[C@@H](CCC)C(=O)N(C)CC(=O)N(C)[C@@H](CC(C)C)C(=O)N[C@@H](C(C)C)C(=O)N[C@@H](CC(C)C)C(=O)N[C@@H](C)C(=O)N[C@H](C)C(=O)N(C)[C@@H](CC(C)C)C(=O)N(C)[C@@H](CC(C)C)C(=O)N(C)[C@@H](C(C)C)C(=O)N1C`, above 10 µM. For the compound `CC(C)C[C@H]1C(=O)N[C@@H](C(C)C)C(=O)N(C)[C@@H](CC(C)C)C(=O)N[C@@H](C)C(=O)N[C@H](C)C(=O)N(C)[C@@H](CC(C)C)C(=O)N(C)[C@@H](CC(C)C)C(=O)N(C)[C@@H](C(C)C)C(=O)N(C)[C@@H](CC(C)C)C(=O)N[C@@H](C(C)C)C(=O)N(C)CC(=O)N1C`, the IC50 was above 10 µM. Still for that read-out and setting: for `C/C=C/C[C@@H](C)[C@@H](O)[C@H]1C(=O)N[C@@H](CCC)C(=O)N(C)CC(=O)N(C)[C@@H](CC(C)C)C(=O)N[C@@H](CCC)C(=O)N(C)[C@@H](CC(C)C)C(=O)N[C@@H](C)C(=O)N[C@H](C)C(=O)N(C)[C@@H](CC(C)C)C(=O)N(C)[C@@H](CC(C)C)C(=O)N(C)[C@@H](C(C)C)C(=O)N1C` the value was 3.4 µM; for `C/C=C/C[C@@H](C)[C@@H](O)[C@H]1C(=O)N[C@@H]([C@@H](C)O)C(=O)N(C)CC(=O)N(C)[C@@H](CC(C)C)C(=O)N[C@@H](CC(C)C)C(=O)N(C)[C@@H](CC(C)C)C(=O)N[C@@H](C)C(=O)N[C@H](C)C(=O)N(C)[C@@H](CC(C)C)C(=O)N[C@@H](CC(C)C)C(=O)N(C)[C@@H](C(C)C)C(=O)N1C`, 0.59 µM.

Still in this test, the particulars now being: hl-60.
Compound `C/C=C/C[C@@H](C)[C@@H](O)[C@H]1C(=O)N[C@@H](CC)C(=O)N(C)CC(=O)N(C)[C@@H](CC(C)C)C(=O)N[C@@H](C(C)C)C(=O)N(C)[C@@H](CC(C)C)C(=O)N[C@@H](C)C(=O)N[C@H](C)C(=O)N(C)[C@@H](CC(C)C)C(=O)N(C)[C@@H](CC(C)C)C(=O)N(C)[C@@H]([C@@H](C)CC)C(=O)N1C` yielded an IC50 above 10 µM. In turn, `CC/C=C/C[C@@H](C)[C@@H](O)[C@H]1C(=O)N[C@@H](CC)C(=O)N(C)CC(=O)N(C)[C@@H](Cc2ccccc2)C(=O)N[C@@H](C(C)C)C(=O)N(C)[C@@H](CC(C)C)C(=O)N[C@@H](C)C(=O)N[C@H](C)C(=O)N(C)[C@@H](CC(C)C)C(=O)N(C)[C@@H](CC(C)C)C(=O)N(C)[C@@H](C(C)C)C(=O)N1C` came in with an IC50 above 10 µM.
